High-throughput results deposited in PubChem BioAssay by The Scripps Research Institute Molecular Screening Center.
SIAE inh – inhibitors of human sialic acid acetylesterase SIAE. Q9HAT2. SIAE FP-Rh probe binding, fluorescence polarization. inhibition, % at 9.66 µM. 370,000 tested, 0.69% active. AID 1053197;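 active means inhibition above a cutoff: mean of compounds within the control limits plus 3 SD of those, cut at about 17% in these data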;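 further: 0% = plate median of compound wells and 100% = probe without SIAE protein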
Target sequence (Q9HAT2 whole entry, looked up): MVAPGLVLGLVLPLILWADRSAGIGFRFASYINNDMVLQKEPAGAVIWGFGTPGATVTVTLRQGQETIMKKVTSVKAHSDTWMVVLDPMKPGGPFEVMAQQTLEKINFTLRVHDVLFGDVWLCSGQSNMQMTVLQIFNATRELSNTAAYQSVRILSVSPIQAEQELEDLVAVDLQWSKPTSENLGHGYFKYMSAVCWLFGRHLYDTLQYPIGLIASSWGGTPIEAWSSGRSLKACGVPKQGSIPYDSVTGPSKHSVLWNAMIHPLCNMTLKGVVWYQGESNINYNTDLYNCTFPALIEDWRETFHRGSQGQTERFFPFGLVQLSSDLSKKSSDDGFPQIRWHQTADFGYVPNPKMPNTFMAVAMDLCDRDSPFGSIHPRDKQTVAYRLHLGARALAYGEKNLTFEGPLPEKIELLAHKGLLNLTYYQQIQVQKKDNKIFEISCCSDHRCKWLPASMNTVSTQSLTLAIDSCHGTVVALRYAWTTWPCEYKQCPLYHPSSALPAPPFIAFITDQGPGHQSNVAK
HTRA1 inh – blocks human HTRA1 serine peptidase; Q92743; 340,000 tested, 0.5% active; recombinant HTRA1, FP-rhodamine activity-based probe, fluorescence polarization; inhibition, % at 5.96 µM; AID 504803; in the data active means inhibition above about 36%;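 further: 0% = enzyme with DMSO and 100% = wells lacking enzyme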
rCAG RNA binder – molecules binding r(CAG) RNA repeats; r(CAG) RNA repeat, TO-PRO-1 dye displacement fluorescence; inhibition, % at 3 µM; 370,000 tested, 1.3% active; AID 651821;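 active means inhibition above the plate cutoff, the mean of all test compounds on that plate plus 3 SD, cut at about 35% in these data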;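 further: 0% = DMSO alone and 100% = 100 µM mitoxantrone as full dye displacement; higher means more dye released from RNA so lower well fluorescence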
ABHD4 inh – inhibitors of mouse ABHD4; inhibition, % at 8.92 µM; AID 720543; 370,000 tested, 0.54% active; purified mABHD4, FP-Rh probe fluorescence polarization;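 active means inhibition exceeding the mean over every tested compound plus 3 SD, cut at about 30% in these data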;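 further: 0% = plate median of compound wells and 100% = S159A mutant with DMSO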
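Test system: mouse ABHD4 enzyme, wild type. Reagent: FP-Rh fluorescent activity-based probe, added after compound pre-incubation. Timing: pre-incubation 45 min, probe exposure 60 min, at 25 °C. Technique: FP readout, ex 525 nm / em 598 nm. Benchmarks: high control S159A mutant with DMSO, low control median of compound wells.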
TCR CD3 inh – blocks the human TCR-CD3 interaction; TAMRA-labeled TCR probe fluorescence, biochemical; inhibition, % at 9.4 µM; 360,000 tested, 0.37% active; AID 651800; in the data active means inhibition above about 19%;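 further: recombinant mutant TCR 2C K166C tagged with TAMRA read by polarization; 0% = receptor in buffer alone and 100% = receptor with positive control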
HTRA1 inh conf – confirmation of human HTRA1 inhibitors. recombinant HTRA1, FP-rhodamine activity-based probe, fluorescence polarization. 1,600 tested, 66% active. inhibition, % at 5.96 µM. AID 540248. shares compounds with HTRA1 inh;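 active means mean inhibition over three repeats above a set limit taken from the earlier primary screen, cut at about 37% in these data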;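 further: 0% = HTRA1 with DMSO and 100% = wells lacking HTRA1; inhibitors block probe binding so polarization drops and inhibition rises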
* hit, by the source's call; x = no result given. An excerpt weighted towards active compounds, which were near 2.5% of everything screened.

SMILES	SIAE inh	HTRA1 inh	rCAG RNA binder	ABHD4 inh	TCR CD3 inh	others
CNC(=O)C1(CC(C)C)C=CCN1C(C)=O (stereo unspecified)	17*	2	-2	0	-4
CC(C)CN1C(=O)c2ccc(C(=O)Nc3ccc(O)cc3C(=O)O)cc2C1=O	-10	2	16	0	6
Oc1ccc(CN2CCCc3ccccc32)c2cccnc12	x	39*	x	x	x	HTRA1 inh conf=35
CCCC(=O)Nc1ccc2c(c1)nc(CCN1CCC(C)CC1)n2C	-4	9	0	-9	-10
Clc1ccc(-c2nnc(Sc3nc4ccccc4o3)c3ccccc23)cc1	-1	137*	2	-4	4	HTRA1 inh conf=-5
CCc1cc(=O)oc2cc(C)cc(OC(=O)c3ccco3)c12	-3	48*	-5	1	-6	HTRA1 inh conf=26
COc1cc(/C=N/Nc2cccc(C)c2)cc(Br)c1O	15	38*	26	11	-6	HTRA1 inh conf=30
Cc1[nH][nH]c(=O)c1C(c1ccc(-c2ccc(Cl)c(Cl)c2)o1)c1c(C)[nH][nH]c1=O	21*	40*	38*	17	1	HTRA1 inh conf=37*
Cc1ccc(NC(=O)CC2SC(=O)N(c3ccccc3)C2=O)cc1 (stereo unspecified)	5	4	37*	-4	-18
CCN(CC)S(=O)(=O)c1cc(OC)ccc1N=Nc1ccc(O)c2ncccc12	15	63*	20	22	-6	HTRA1 inh conf=69*
O=C(Nc1ccc(Nc2cccnc2)cc1)c1c[nH]c2ccccc12	13	x	11	42*	0
Cc1ccccc1C(C)NS(=O)(=O)c1ccc2c(c1)OCCO2 (stereo unspecified)	-3	40*	-1	1	3	HTRA1 inh conf=34
Nc1[nH]n(-c2ccccc2)c(=O)c1N=Nc1ccccc1[N+](=O)[O-]	3	19	11	13	6
Nc1c(S(=O)(=O)O)cc(NC(=O)c2ccccc2)c2c1C(=O)c1ccccc1C2=O	x	55*	x	x	x	HTRA1 inh conf=72*
Cc1ccc(S(=O)(=O)N2C(c3ccc(Cl)c(Cl)c3)CC=C(C(=O)O)C2c2cccc(Cl)c2)cc1 (stereo unspecified)	-12	x	12	9	-5
O=C(c1ccccc1)c1ccc(-c2ccc(O)cc2)cc1	-6	-40	10	-11	0
COc1cccc(/C=C2/C(=O)NN(c3ccc(Br)cc3)C2=O)c1O	-1	11	16	14	3
CC1(C)OC(=O)C2=C(C[C@@H](CCc3ccccc3)O[C@@H]2c2ccc(F)cc2)O1	-6	x	0	-3	-1
O=[N+]([O-])c1ccc(COc2cccc(CNc3ccc(F)cc3)c2)cc1	0	-7	5	-10	-1
O=C(CN1C(=O)c2cccc3cccc1c23)Nc1ccc(S(=O)(=O)N2CCOCC2)cc1	-12	-11	7	-4	1
CCOC(=O)Cc1nnc(NC(=O)Nc2ccccc2)s1	4	-11	35*	-7	-5
CN=c1scc(-c2ccco2)n1/N=C/c1ccc(O)c(O)c1	-2	74*	31	40*	15	HTRA1 inh conf=73*
NS(=O)(=O)c1ccc(N=Nc2ccc(O)c3ncccc23)cc1	5	52*	23	13	-8	HTRA1 inh conf=37*
CCOc1ccc(NC(=O)CN(C)C(=O)CC2CCCCC2)cc1OCC	1	5	-6	-2	-2
O=c1cc(-c2ccc(O)cc2)oc2c(-c3c(O)cc(O)c4c(=O)cc(-c5ccc(O)cc5)oc34)c(O)cc(O)c12	-24	53*	94*	-15	12	HTRA1 inh conf=50*
SMILES	SIAE inh	HTRA1 inh	rCAG RNA binder	ABHD4 inh	TCR CD3 inh	others
CN(C)C(=S)SCC(=O)NCc1ccc(F)cc1	1	2	-3	0	0
CC1(C(=O)Nc2ccc3c(c2)OCCO3)CCN1C(=O)CC1CCCC1 (stereo unspecified)	2	x	-3	-3	-2
CCn1c(=O)c(C(=O)NNC(=O)c2ccccc2F)c(O)c2ccccc21	2	4	-1	4	13
Cc1cccc(NC(=O)CSc2nnc(-c3ccco3)c(-c3ccco3)n2)c1C	x	50*	x	x	x	HTRA1 inh conf=14
CC(C)NC(=O)N[C@@H]1C[C@@H]2O[C@@H](CO)CC[C@@H]2O[C@@H]1CCc1ccc(-c2ccccc2F)cc1	4	x	1	5	x
COc1cccc(/C=N/NC(=O)N/N=C/c2cccc(OC)c2O)c1O	14	60*	5	14	5	HTRA1 inh conf=85*
Cc1cccc(C)c1NC(=O)C(c1ccc(-c2ccccc2)cc1)n1c(=O)c(-c2ccco2)nc2ccccc21 (stereo unspecified)	-27	x	41*	-20	-12
CCCC(=O)NC(c1cccs1)c1cc([N+](=O)[O-])c2cccnc2c1O (stereo unspecified)	8	36*	8	12	0	HTRA1 inh conf=51*
Oc1cccc2ccc(/C=C/c3ccccc3Cl)nc12	-1	46*	13	1	-1	HTRA1 inh conf=57*
CCCCCCCCC/C(=N\O)c1ccccn1	-6	66*	-5	-5	2	HTRA1 inh conf=66*
CCC(=O)NC(c1cccs1)c1cc(Cl)c2ccccc2c1O (stereo unspecified)	2	-33	5	-13	5
CN1CCN(c2ccc([N+](=O)[O-])cc2C(=O)c2ccc(Cl)cc2)CC1	2	1	-4	1	1
CCN(C(=O)c1c(N)cnn1C)c1ccccc1	7	1	0	5	0
O=S(=O)(c1ccccc1)c1cc(O)ccc1O	3	5	0	2	5
COc1cc(NC(=O)CCNC(=O)N2CC(=O)Nc3ccccc32)cc(OC)c1OC	-3	2	0	4	7
Cc1cc(/C=C(\C#N)C(=O)Nc2ccccc2)c(C)n1-c1cccnc1	1	-10	-2	-4	-7
Cc1ccc(C)c(N=Nc2ccc(O)c3ncccc23)c1	11	52*	8	9	0	HTRA1 inh conf=66*
C=CCN1CCc2c(cc(O)c(O)c2Br)[C@@H](c2ccccc2)C1	-3	51*	9	15	6	HTRA1 inh conf=68*
O=C1CC(c2ccccc2)CC(=O)C1=CN1CCCC1 (stereo unspecified)	-4	x	1	5	-4
Cc1onc(-c2ccccc2Cl)c1C(=O)Nc1ccc(OCC(=O)N2CCOCC2)cc1	15	1	-4	-3	0
CSc1nnc2c(n1)OC(C)N(C(=O)c1ccccc1)c1ccccc1-2 (stereo unspecified)	-1	5	-2	-1	2
